Screening data as filed in PubChem BioAssay.
NR2E3 ag-1: agonists of human NR2E3 nuclear receptor; CHO-S Gal4-NCOR/VP16-NR2E3 two-hybrid, luciferase; inhibition of corepressor binding, % at 3.98 µM; 0.35% of 360,000 active; AID 602229;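 active = inhibition above the mean of all tested compounds plus 3 SD, cut at about 70% in these data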;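 also: 0% = DMSO with NR2E3 transfected cells and 100% = cells lacking NR2E3 construct; higher means lower luciferase signal from less NR2E3 corepressor binding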
Target sequence (Q9Y5X4 whole entry, looked up, the tested form may be a part): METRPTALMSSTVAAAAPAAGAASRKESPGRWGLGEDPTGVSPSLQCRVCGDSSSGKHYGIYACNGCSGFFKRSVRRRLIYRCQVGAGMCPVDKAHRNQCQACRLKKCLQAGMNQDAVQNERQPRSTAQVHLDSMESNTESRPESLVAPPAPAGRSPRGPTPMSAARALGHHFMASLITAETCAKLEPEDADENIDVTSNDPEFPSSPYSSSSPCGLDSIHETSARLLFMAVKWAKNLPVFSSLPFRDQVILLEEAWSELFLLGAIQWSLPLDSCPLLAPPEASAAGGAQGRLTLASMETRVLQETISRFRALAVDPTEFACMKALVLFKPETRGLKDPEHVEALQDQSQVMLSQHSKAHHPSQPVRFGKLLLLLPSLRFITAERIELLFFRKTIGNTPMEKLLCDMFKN
NR2E3 ag-2: activates human photoreceptor nuclear receptor NR2E3; Q9Y5X4; GST-NR2E3/biotin-RetCOR TR-FRET, 1536-well; inhibition of corepressor binding, % at 4.78 µM; 0.12% of 320,000 active; AID 2300;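 active = percent inhibition above the cutoff of mean plus 3 SD of all tested compounds, set per screening campaign, cut at about 20% in these data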;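 also: 0% = DMSO wells and 100% = biotin wells as full block of FRET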
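Format: 1536-well format; test system: GST-NR2E3 and biotin-RetCOR proteins; read-out basis: percent inhibition of TR-FRET ratio; timing: 5 h incubation at 4 °C; detection: time-resolved FRET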
PG9 Ab binder: binds the HIV-1 gp120 antibody PG9; TR-FRET gp120-PG9 antibody binding; inhibition, % at 6.7 µM; 0.43% of 360,000 active; AID 624416; in the data active = inhibition above about 8.5%
Rev-erbA mod: modulators of human Rev-erb alpha DNA binding | P20393 | Rev-erbα–FITC-DNA binding, fluorescence polarization, 90 min | activity, % at 10 µM | 0.79% of 370,000 active;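 active = activity above about 14%, limit read from the data; passing the limit was not always enough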;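 also: 0% = DMSO wells with 35 nM protein and 100% = DMSO wells with 750 nM protein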
rCAG RNA binder: binds r(CAG) RNA repeats | inhibition, % at 3 µM | r(CAG) RNA repeat, TO-PRO-1 dye displacement fluorescence | 1.3% of 370,000 active | AID 651821;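 active = inhibition above the plate cutoff, the mean of all test compounds on that plate plus 3 SD, cut at about 35% in these data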;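 also: 0% = DMSO alone and 100% = 100 µM mitoxantrone as full dye displacement; higher means more dye released from RNA so lower well fluorescence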
NR1D1 mod conf: confirmation of modulators of human Rev-erb alpha DNA binding | shares compounds with Rev-erbA mod | Rev-erb alpha FITC-DNA binding, fluorescence polarization, 90 min | activation, % at 25 µM | AID 1259319 | 61% of 3,000 active;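 active = activation at or above a set limit, or at least 3 SD above the negative control mean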;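 also: 0% = 35 nM protein with DMSO and 100% = 750 nM protein high control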
RORg DNA counter: counter-screen for Rev-erb alpha modulators: RORgamma DNA binding; purified RORgamma protein-FITC-DNA binding, fluorescence polarization; AID 1259320; 8% of 910 active; shares compounds with Rev-erbA mod; IC50, µM;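 active = Compounds whose fitted half-maximal concentration for disrupting protein-DNA binding is below 10 micromolar; the record names Rev-erb in its text, so the target is in doubt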
Starred values were filed as active, the others as inactive; i = inactive; nt = no result given. Rows were chosen to be rich in hits. Some 2.6% of all compounds tested hit in one or more screens of this group.

SMILES | NR2E3 ag-1 | NR2E3 ag-2 | PG9 Ab binder | Rev-erbA mod | rCAG RNA binder | NR1D1 mod conf | others
Cn1nc(CC(=O)Nc2ccc3c(c2)CCC3)c2ccccc2c1=O | 26 | nt | -1 | 20* | 0 | 17*
O=c1ccc(-c2ccccc2)nn1Cc1ccc(Cl)cc1 | 26 | 5 | -2 | 4 | -3 | nt
COCCNC(=O)c1c[nH]c2ccc(OC)cc2c1=O | -21 | -1 | -1 | 0 | -1 | nt
Cc1cc(Oc2ccccc2)nc(-c2ccccc2O)n1 | -16 | 1 | 0 | -4 | 0 | nt
CN(c1cccc(NS(=O)(=O)c2ccccc2)c1)S(C)(=O)=O | -2 | 7 | 2 | -5 | -1 | nt
O=C(NN1C(=O)/C(=C/C=C/c2ccccc2)SC1=S)c1ccncc1 | 5 | 4 | -5 | 0 | 29 | nt
Cc1cc(C)cc(OCC(=O)NNC(=S)NC(=O)C2CC2)c1 | 4 | -2 | 0 | 33* | 4 | -2
O=C(N=Nc1c(O)[nH]c2ccccc12)c1cccs1 | -111 | -2 | -7 | 6 | 10 | nt
CCOC(=O)c1ccc(N2CSC3=C(C#N)C(c4ccc(OC)cc4OC)CC(=O)N3C2)cc1 (stereo not given) | 9 | 3 | 3 | 4 | 21 | nt
COc1cc(CNC(=O)Nc2nnc([C@@H]3C[C@H](O)[C@@H](CO)O3)s2)cc(OC)c1OC | -15 | nt | 1 | -3 | 2 | nt
CCCCN(C(=O)c1ccco1)c1nnc(-c2cc(OC)c(OC)c(OC)c2)s1 | -18 | -3 | -2 | 99* | -2 | 15
COc1nc(-c2ccccc2)ccc1-c1noc(-c2ccccc2)n1 | -101 | 1 | 1 | 14 | 2 | nt
Cc1ccc(S(=O)(=O)/N=C2/NC(=O)/C(=C\c3cc(Br)cc(Br)c3O)S2)cc1 | -7 | nt | nt | nt | nt | nt
O=C(Nc1ccon1)c1sc2cc(Cl)ccc2c1Cl | 8 | -13 | -2 | 25* | -1 | 15
COc1cc(/C=C2\SC(N)=NC2=O)cc(Cl)c1O | 5 | -9 | -20 | 12 | -10 | nt
COC(=O)C[C@@H]1CC[C@@H]2[C@@H](COc3ccc(NC(=O)Nc4ccccc4)cc3C(=O)N2C)O1 | nt | nt | nt | -4 | 4 | nt
CCN(CC)C1=CC2=CC(=C(C#N)C#N)CCC2CC1 (stereo not given) | 20 | -2 | -7 | 66* | i | 24*
N#CCNC(=O)c1nn2c(C(F)(F)F)cc(-c3ccccc3)nc2c1Br | -10 | 0 | -1 | 57* | 0 | 31* | RORg DNA counter=>40
Cn1nc(C(C)(C)C)cc1NC(=O)C1(C)CCN1C(=O)c1ccccc1CCc1ccccc1 (stereo not given) | -11 | nt | -1 | 20* | 1 | -1
Cc1cc(C)c2nc(SCC(=O)Nc3cc(C)on3)c(C)cc2c1 | -11 | 0 | 0 | 11 | 3 | nt
Nc1ccc2nc3c(=O)n(C4CCCCC4)c(=O)[nH]c3nc2c1 | -58 | -7 | -5 | 77* | i | 83* | RORg DNA counter=>40
OCC[n+]1ccc(/C=C/c2c[nH]c3ccccc23)cc1 | -26 | -5 | -16 | 161* | -238 | 144* | RORg DNA counter=i
CC1(C(=O)NCc2ccc3c(c2)OCO3)CCN1C(=O)CCc1ccc(Cl)cc1Cl (stereo not given) | 7 | nt | 0 | 5 | 1 | nt
S=C(NCc1ccccn1)Nc1cccc(Cl)c1 | -2 | 3 | -1 | -2 | 3 | nt
Cc1cc2nc(-c3cccc(Cl)c3)c(CC(C)(C)C)n2c(C)c1Br | -11 | nt | 1 | 15* | 1 | 9
SMILES | NR2E3 ag-1 | NR2E3 ag-2 | PG9 Ab binder | Rev-erbA mod | rCAG RNA binder | NR1D1 mod conf | others
COc1ccc(-n2c(SCC(=O)C(C)(C)C)nc3ccsc3c2=O)cc1 | 0 | -1 | 3 | 21* | -3 | 20*
O=C(NC1CCCCCCC1)c1cc(-c2ccccn2)nc2ccccc12 | 4 | 6 | 0 | 41* | -1 | 0
CCCCCCCCN1C(=O)[C@H](CC(=O)N2CCSCC2)C[C@@]2(C(=O)OC)CC(C)(C)CC=C12 | nt | nt | 0 | -3 | 2 | nt
CCOC(=O)c1ccccc1NC(=O)c1n[nH]c(=O)c2ccccc12 | 0 | 4 | 0 | 53* | 1 | 25*
CC(=O)c1cc(NC(=O)c2ccc(C)cc2)c(=O)oc1/C=C/N(C)C | -51 | -7 | -18 | 31* | -2 | 4
CCCCc1nnc(NC(=O)c2ccc(OCc3c(C)noc3C)cc2)s1 | 2 | nt | 1 | 2 | 1 | nt
Cc1ccn2c(NC3CCCCC3)c(-c3ccc(SC4CCCCC4)cc3)nc2c1 | 5 | nt | 4 | 33* | 4 | 15*
CCCc1cc(=O)[nH]c(SCC(=O)Nc2cc(S(=O)(=O)N3CCOCC3)ccc2Cl)n1 | -14 | nt | 3 | 0 | 16 | nt
Cc1cc(O)c2c(C)c(CC(=O)N3CCN(C(=O)C4COc5ccccc5O4)CC3)c(=O)oc2c1 (stereo not given) | -23 | 3 | 6 | 3 | 9 | nt
CCn1c(SCC(=O)Nc2ccc(C(C)=O)cc2)nc2nc3c(cc2c1=O)CCCC3 | -48 | -2 | 0 | 17* | 3 | 5
CCOc1ccc(NS(=O)(=O)c2ccc(C(=O)N3CCN(c4ncccn4)CC3)cc2)cc1 | 29 | 6 | 1 | 1 | 0 | nt
CNc1ccc(Br)cc(C(=O)/C=C/c2ccc(OC)cc2OC)c1=O | -51 | 1 | -3 | -3 | 30 | nt
OCC1OC(n2cnc3c(/C=C(\O)c4ccccc4)ncnc32)C(O)C1O (stereo not given) | -9 | nt | 0 | -2 | 0 | nt
CCc1nnc(NC(=O)CSc2nc3cc4c(cc3cc2CC)OCCO4)s1 | -9 | 2 | 2 | 90* | 0 | 36* | RORg DNA counter=>40
O=C(NN1C(=O)c2cc(Br)ccc2NC1c1ccccc1Cl)c1ccncc1 (stereo not given) | 17 | 3 | -1 | 0 | 7 | nt
CCOC(=O)CCCCCC(=O)Nc1ccc2c(c1)C(=O)N([C@@H](C)CO)C[C@H](C)[C@H](CN(C)C(=O)c1ccccc1)OCCCC[C@H](C)O2 | -13 | nt | 0 | -2 | -2 | nt
CN1C(=O)c2cc(NC(=O)Nc3ccccc3)ccc2OC[C@H]2O[C@@H](CC(=O)NCc3ccc(-c4ccccc4)cc3)CC[C@@H]21 | nt | nt | nt | 21 | 17 | nt
Cc1cc2nc3c(=O)n(CCc4ccccc4)c(=O)[nH]c3nc2cc1N | -32 | -2 | -6 | 38* | -165 | 34* | RORg DNA counter=2.1*
CCCCNc1c(-c2ccc(SC3CCCCC3)c(OC)c2)nc2ccc(Cl)cn12 | -17 | 2 | -2 | 20* | 7 | 9
C[C@H]1[C@H](c2ccccc2)Oc2cccc(NCCc3ccccc3)c2S(=O)(=O)N1Cc1cccc(Cl)c1 | nt | nt | 1 | 5 | 9 | nt
Cc1cccc(C(=O)OCC(=O)c2cccc(Br)c2)c1O | 5 | 1 | 1 | 19* | 2 | 5
CN1C(=O)c2cc(NC(=O)Nc3ccccc3F)ccc2OC[C@H]2O[C@@H](CC(=O)NCc3ccc(-c4ccccc4)cc3)CC[C@@H]21 | nt | nt | nt | 107* | 10 | 70* | RORg DNA counter=>40
